An excerpt weighted towards active compounds, which were near 4.8% of everything screened.
ALR H2O2 inh – blocks human ALR sulfhydryl oxidase activity | purified ALR, DTT oxidation, H2O2 HRP-luminol luminescence | 290,000 compounds, 3.8% hits | P55789 | inhibition, % (no concentration beside the values);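 active = mean replicate inhibition above about 79%, with every replicate also reaching it, limit read from the data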
Target sequence (P55789 whole entry, looked up): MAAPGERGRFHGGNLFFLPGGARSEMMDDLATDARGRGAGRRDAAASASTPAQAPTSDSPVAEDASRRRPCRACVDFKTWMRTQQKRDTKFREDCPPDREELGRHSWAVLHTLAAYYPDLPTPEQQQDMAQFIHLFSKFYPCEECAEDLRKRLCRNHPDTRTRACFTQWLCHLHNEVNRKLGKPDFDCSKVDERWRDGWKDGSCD
Calb FLC – affects C. albicans growth with fluconazole. C. albicans CaCi-2 (fluconazole-resistant clinical isolate) + fluconazole, Alamar Blue growth, 48 h. AID 1979. growth inhibition, % (no concentration beside the values). 300,000 compounds, 0.57% hits;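 active = growth inhibition above about 58% in most replicates, limit read from the data, passing the limit was not always enough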;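 also: all wells also contain fluconazole at 8 µg/ml as a sub-toxic cotreatment; 0% = median of DMSO wells and 100% = median of geldanamycin control wells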
NALP1 yeast inh – blocks the NALP1 inflammasome reconstituted in yeast. S. cerevisiae NALP1/ASC/caspase-1 growth, X-gal OD620, 72 h. inhibition, % at 10 µM. 280,000 compounds, 0.61% hits; in the data active = inhibition mostly above about 24%, no sharp cut-off; inactive = mostly below about 32%
UCH37 DUB inh – human UCH37 deubiquitinating enzyme inhibition; inhibition, % (no concentration beside the values); purified proteasome/UCH37, Ub-AMC cleavage fluorescence; 330,000 compounds, 0.33% hits; Q9Y5K5;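 active = mean inhibition over replicate wells above about 20%, limit read from the data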;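 also: 0% = compound-free wells with enzyme and 100% = wells lacking proteasome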
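system = Proteasome-associated human UCH37 deubiquitinase | amount = 0.15 nM proteasome as dispensed | medium = pH 7.4 Tris-HCl (50 mM) with ovalbumin, ATP-MgCl2, DTT | incubation = 30 min preincubation with enzyme, 25 min cleavage at room temperature | detection = AMC fluorescence 355/460 nm | read-out basis = percent inhibition | controls = no-proteasome and no-compound wells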
ATG4B inh – blocks human ATG4B protease cleavage of LC3 substrate. Q9Y4P1. ATG4B cleavage of LC3-PLA2, NBD-HPC fluorescence, 1 h. inhibition, % at 8.33 µM. 340,000 compounds, 0.51% hits. AID 504462; in the data active = inhibition above about 40%
NLRP3 yeast inh – blocks the NALP3 inflammasome reconstituted in yeast. Yeast reconstituted NLRP3/ASC/caspase-1, beta-gal luminescence, 24 h. 330,000 compounds, 0.39% hits. inhibition, % at 10 µM;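 active = inhibition of 50% or more; inactive = inhibition below 50%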;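 also: plate controls were induced DMSO wells for no effect and uninduced yeast grown without galactose for full effect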
ATG4B conf – confirmation of human ATG4B inhibitors | shares compounds with ATG4B inh | ATG4B protease fluorescent substrate cleavage assay | inhibition, % at 8.33 µM | 320 compounds, 92% hits | AID 504757; in the data active = inhibition above about 39%
PLA2 ctr – PLA2 (human) inhibition in ATG4B counter-screen. shares compounds with ATG4B inh. purified PLA2, NBD-C6-HPC fluorescence, 45 min. inhibition, % at 8.33 µM. 1,600 compounds, 66% hits; in the data active = inhibition above about 50%
Target sequence (P04054 whole entry, looked up): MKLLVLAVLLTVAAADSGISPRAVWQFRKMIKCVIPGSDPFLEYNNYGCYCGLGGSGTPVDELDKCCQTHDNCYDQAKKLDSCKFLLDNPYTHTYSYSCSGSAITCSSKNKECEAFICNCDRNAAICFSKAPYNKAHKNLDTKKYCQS
* hit, by the source's call; . = no result given.

SMILES	ALR H2O2 inh	Calb FLC	NALP1 yeast inh	UCH37 DUB inh	ATG4B inh	NLRP3 yeast inh	PLA2 ctr	others
O=C(O)CN1C(=O)/C(=C\c2cn(-c3ccccc3)nc2-c2ccccc2)SC1=S	26.1	6.5	-9.3	.	3.3	23.5	.
O=C1NN(c2ccc(Cl)cc2)C(=O)/C1=C\c1ccc(-c2cccc(C(=O)O)c2)o1	.	.	15.2	6.0	28.4	.	.
S=C(NCCc1ccccc1)NCc1cccc(Cl)c1	34.8	-7.9	-2.5	3.3	84.2*	12.2	90.1*
N#Cc1c(NC(=O)C2CC(c3ccccc3Cl)=NO2)sc2c1CCC2 (configuration not stated)	.	-4.1	-1.6	-0.6	50.6*	16.4	35.2	ATG4B conf=63.0*
COc1cc(C=Nn2c(-c3cc(C)[nH]n3)n[nH]c2=S)cc(OC)c1OC	.	.	.	3.1	.	.	.
O=C(O)/C=C/c1ccccc1Oc1ccc(Cl)cc1Cl	-7.6	62.5	-0.4	-0.9	41.4*	-26.9	10.7	ATG4B conf=68.3*
Cc1nc(NC(=O)c2ccccc2)sc1C1(C)CC(c2ccccc2F)=NO1 (configuration not stated)	.	9.6	.	0.9	44.5*	3.3	63.5*
CC(=NNc1ccnc2cc(Cl)ccc12)c1ccc(O)cc1	.	.	.	3.8	.	.	.
Cc1c(Cl)cccc1NC(=O)COC(=O)c1c2c(nc3ccccc13)CCN(Cc1ccccc1)C2	.	-12.0	10.4	1.1	74.1*	15.7	85.0*
Cc1cccc(Oc2ccccc2N)c1	-0.4	14.2	16.1	1.2	4.9	-0.1	.
Cc1c(Cl)c([N+](=O)[O-])nn1Cc1ccc(C(=O)Nc2ccc(Cl)cn2)o1	0.0	0.4	41.3	1.6	45.7*	14.0	40.4	ATG4B conf=63.8*
CCCn1c(=S)[nH]c2cc(C(=O)N3CCc4ccccc43)ccc2c1=O	-3.1	-20.5	-13.0	3.3	65.4*	0.7	39.4
Cc1oc(-c2ccc(Cl)cc2)nc1CS(=O)CC(=O)NCc1ccc2c(c1)OCO2 (configuration not stated)	57.9	-8.1	1.9	1.1	-8.8	-8.2	.
Nc1nnnn1N=Cc1cccc(Oc2ccccc2)c1	.	.	.	1.2	.	.	.
CC(C)(CNC(=O)CON=C1C=C2CCC3C(C(O)C[C@@]4(C)C3CC[C@]4(O)C(=O)CO)[C@@]2(C)CC1)C(O)C(=O)O (some centres not stated)	.	.	.	1.6	.	.	.
O=C(CN1c2ccccc2Sc2ccccc21)NN=Cc1ccccc1	.	.	.	5.1	.	.	.
CCCOc1cccc(-c2cc(C(=O)NN=Cc3cccnc3)c3ccccc3n2)c1	.	.	.	1.1	.	.	.
O=C(NN=Cc1cn(-c2ccccc2)nc1-c1cc2ccccc2o1)c1cccnc1	.	.	.	-20.4	.	.	.
CC(C)c1ccc(C2NC(=O)c3ccccc3O2)cc1 (configuration not stated)	.	-26.1	19.2	5.6	40.5*	42.0	40.3
Cc1ccccc1Nc1c(-c2ccncc2)nc2ccc(Cl)cn12	.	-0.1	1.6	-37.7	0.5	-5.3	.
Cc1ccc(N(CC(=O)Nc2ccc(F)c(Cl)c2)S(=O)(=O)c2c(C)noc2C)cc1	.	3.8	-5.6	-1.6	40.6*	-22.0	61.0*
CCCOc1ccc(C2=NNC(c3cccs3)=Nc3ccc(OC)cc32)cc1	-10.8	13.5	10.6	5.5	48.7*	18.5	77.3*
O=C(CC=NOCc1ccc([N+](=O)[O-])cc1)Nc1ccc(Cl)cc1	.	.	.	6.2	.	.	.
CC1CC(C)C[N+](=C2C=C(N3CCCC3)CC(C)(C)C2)C1 (configuration not stated)	.	-15.5	11.0	11.0	-1.7	.	.
CCOC(=O)c1c(C)nc2sc(C(N)=O)c(N)c2c1-c1ccccc1	-14.3	2.3	10.5	-6.1	54.2*	15.9	60.7*
O=S(=O)(NN=Cc1cccc(OC2CSC2)c1)c1ccccc1	.	.	.	3.3	.	.	.
CC(C)c1[nH]nc2c1C(c1ccc(OC(=O)c3ccco3)cc1)C(C#N)=C(N)O2 (configuration not stated)	15.3	-27.3	22.5	2.9	82.9*	10.7	83.7*
Cc1ccc(-c2n[nH]c(=S)n2N=C/C=C/c2ccccc2[N+](=O)[O-])cc1	.	.	.	7.2	.	.	.
CCc1nn(CCCC(=O)NCc2ccccc2Br)c(=O)c2cc3occc3n12	0.5	-3.6	13.8	3.4	50.5*	21.4	42.9	ATG4B conf=65.6*
Cc1cc(C)c2sc(N(CCCN(C)C)C(=O)c3ccc(S(=O)(=O)N(C)Cc4ccccc4)cc3)nc2c1	-9.5	1.6	.	7.1	41.7*	20.6	49.4
